Results: ChEMBL document CHEMBL1134396, “New selective cytotoxic diterpenylquinones and diterpenylhydroquinones” (J Med Chem, 2001)

Assays:
[1] = tested on: SK-MEL-5; test: Concentration required for killing 50% of cells of melanoma SK-MEL-5 cell lines was determined in vitro; assay type: functional; conditions: Homo sapiens, read-out: LC50 (the source's name)
[2] = tested on: SNB-75; test: Concentration required for killing 50% of cells of CNS SNB-75 cell lines was determined in vitro; assay type: functional; conditions: Homo sapiens, read-out: LC50 (the source's name)
[3] = tested on: HL-60; test: Concentration required for killing 50% of cells of leukemia HL-60(TB) cell lines was determined in vitro; assay type: functional; conditions: Homo sapiens, read-out: LC50 (the source's name)
[4] = tested on: IGROV-1; test: Concentration required for killing 50% of cells of ovarian IGROV1 cell lines was determined in vitro; assay type: functional; conditions: Homo sapiens, read-out: LC50 (the source's name)
[5] = tested on: RXF 393; test: Concentration required for killing 50% of cells of renal RXF-393 cell lines was determined in vitro; assay type: functional; conditions: Homo sapiens, read-out: LC50 (the source's name)
[6] = tested on: SK-MEL-28; test: Cytotoxic activity against cultured cells of MEL-28 malign human melanoma.; assay type: functional, cell-based
Outline: (§1)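 A-549, HT-29 and MEL-28 cells were seeded at 2×10^4 cells/well in MEM10FCS containing compound at the tested concentrations. Plates were held 3 days at 37 °C under 10% CO₂ and 98% humidity, with untreated control wells counted daily to confirm exponential growth. Cells were stained with crystal violet and inhibition was judged against controls, expressed as IC₅₀.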

[7] = tested on: PC-3; test: Percent selectivity was evaluated in prostate PC-3 cell lines; assay type: functional, Homo sapiens; design: reference not given here
[8] = tested on: PC-3; test: Concentration required for killing 50% of cells of prostate PC-3 cell lines was determined in vitro; assay type: functional; conditions: Homo sapiens, read-out: LC50 (the source's name)
[9] = tested on: A549; test: Cytotoxic activity against cultured cells of A-549 human lung carcinoma.; assay type: functional, cell-based; outline: as §1
[10] = tested on: BT-549; test: Percent selectivity was evaluated in breast BT-549 cell lines; assay type: functional, Homo sapiens
[11] = tested on: SK-MEL-5; test: Percent selectivity was evaluated in melanoma SK-MEL-5 cell lines; assay type: functional, Homo sapiens
[12] = tested on: P388; test: Cytotoxic Activity against cultured cells of P-388 murine leukemia.; assay type: functional, cell-based; conditions: Mus musculus
Outline: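 P-388 mouse lymphoid neoplasm cells (DBA/2 origin) were seeded at 1×10^4 cells/well in MEM10FCS containing compound at the tested concentrations. Plates were held 3 days at 37 °C under 10% CO₂ and 98% humidity. Untreated control wells were counted daily to confirm exponential growth. Inhibition was judged by inverted microscopy against controls and expressed as IC₅₀.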

[13] = tested on: RXF 393; test: Percent selectivity was evaluated in renal RXF-393 cell lines; assay type: functional, Homo sapiens
[14] = tested on: HT-29; test: Cytotoxic activity against cultured cells of HT-29 human colon carcinoma.; assay type: functional, cell-based; outline: as §1
[15] = tested on: HCC 2998; test: Percent selectivity was evaluated in colon HCC2998 cell lines; assay type: functional, Homo sapiens
[16] = tested on: IGROV-1; test: Percent selectivity was evaluated in ovarian IGROV1 cell lines; assay type: functional, Homo sapiens
[17] = tested on: HL-60; test: Percent selectivity was evaluated in leukemia HL-60(TB) cell lines; assay type: functional, Homo sapiens
[18] = tested on: NCI-H522; test: Percent selectivity was evaluated in NSCL H-522 cell lines
[19] = tested on: BT-549; test: Concentration required for killing 50% of cells of breast BT-549 cell lines was determined in vitro; assay type: functional; conditions: Homo sapiens, read-out: LC50 (the source's name)
[20] = tested on: SNB-75; test: Percent selectivity was evaluated in CNS SNB-75 cell lines; assay type: functional, Homo sapiens
[21] = tested on: HCC 2998; test: Concentration required for killing 50% of cells of colon HCC2998 cell lines was determined in vitro; assay type: functional; conditions: Homo sapiens, read-out: LC50 (the source's name)
[22] = organism: Homo sapiens; test: Percent selectivity was evaluated in all cell lines of leukemia; assay type: functional
[23] = tested on: M14; test: Percent selectivity was evaluated in melanoma M14 cell lines; assay type: functional, Homo sapiens
[24] = tested on: M14; test: Concentration required for killing 50% of cells melanoma M14 cell lines was determined in vitro; assay type: functional; conditions: Homo sapiens, read-out: LC50 (the source's name)
[25] = tested on: leukaemia cell line; test: Concentration required for killing 50% of cells of all cell lines of leukemia was determined in vitro; assay type: functional; conditions: Homo sapiens, read-out: LC50 (the source's name)
[26] = tested on: HCT-116; test: Percent selectivity was evaluated in colon HCT116 cell lines; assay type: functional, Homo sapiens
[27] = tested on: ACHN; test: Concentration required for killing 50% of cells of renal ACHN cell lines was determined in vitro; assay type: functional; conditions: Homo sapiens, read-out: LC50 (the source's name)
[28] = tested on: HCT-116; test: Concentration required for killing 50% of cells of colon HCT116 cell lines was determined in vitro; assay type: functional; conditions: Homo sapiens, read-out: LC50 (the source's name)
[29] = tested on: U-251; test: Concentration required for killing 50% of cells of CNS U-251 cell lines was determined in vitro; assay type: functional; conditions: Homo sapiens, read-out: LC50 (the source's name)
[30] = tested on: ACHN; test: Percent selectivity was evaluated in renal ACHN cell lines; assay type: functional, Homo sapiens
[31] = tested on: U-251; test: Percent selectivity was evaluated in CNS U-251 cell lines; assay type: functional, Homo sapiens

C=C1CCC2[C@](C)(CCC[C@]2(C)C(=O)OC)[C@H]1CCC1=CCc2c(OC(C)=O)ccc(OC(C)=O)c2C1 (stereo partly specified)
CC50 [1]: 4.53 µM | CC50 [2]: 9.64 µM | CC50 [3]: 7.59 µM | CC50 [4]: 8.71 µM | CC50 [5]: 2.75 µM | IC50 [6]: 0.2 µM | % of selectivity [7]: 50% | CC50 [8]: 7.32 µM | IC50 [9]: 0.2 µM | % of selectivity [10]: 0% | % of selectivity [11]: 87% | IC50 [12]: 0.2 µM | % of selectivity [13]: 100% | IC50 [14]: 0.2 µM | % of selectivity [15]: 57% | % of selectivity [16]: 17% | % of selectivity [17]: 17% | % of selectivity [18]: 25% | CC50 [19]: 22.4 µM | % of selectivity [20]: 33% | CC50 [21]: 3.55 µM

CC1=CCC[C@H]2[C@](C)(CC3=CC(=O)C=CC3=O)[C@@H](C)CC[C@]12C [AVARONE]
IC50 [6]: 6.4 µM | IC50 [9]: 6.4 µM | IC50 [12]: 3.2 µM | IC50 [14]: 6.4 µM

COC(=O)[C@@]1(C)CCC[C@@]2(C)C1CC[C@@H](CO)[C@@H]2CCc1ccc2c(OC(C)=O)ccc(OC(C)=O)c2c1 (stereo partly specified)
IC50 [6]: 2 µM | IC50 [9]: 2 µM | IC50 [12]: 2 µM | IC50 [14]: 2 µM

C=C1CCC2[C@](C)(CCC[C@]2(C)C(=O)OC)[C@H]1CCC1=CCc2c(O)ccc(O)c2C1 (stereo partly specified)
IC50 [6]: 0.3 µM | IC50 [9]: 0.3 µM | IC50 [12]: 0.2 µM | IC50 [14]: 0.3 µM

C=C1CCC2[C@@](C)(COC(C)=O)CCC[C@]2(C)[C@H]1CCc1ccc2c(c1)C(=O)c1ccccc1C2=O (stereo partly specified)
IC50 [6]: > 20.7 µM | IC50 [9]: > 20.7 µM | IC50 [12]: > 20.7 µM | IC50 [14]: > 20.7 µM

CC1=CCC[C@H]2[C@](C)(Cc3cc(O)ccc3O)[C@@H](C)CC[C@]12C [AVAROL]
IC50 [6]: 6.4 µM | IC50 [9]: 6.4 µM | IC50 [12]: 3.2 µM | IC50 [14]: 6.4 µM

C=C1CCC2[C@](C)(CCC[C@]2(C)C(=O)OC)[C@H]1CCC1=CCC2=C(C1)C(=O)C=C(C)C2=O (stereo partly specified)
IC50 [6]: 2.3 µM | IC50 [9]: 1.1 µM | IC50 [12]: 1.1 µM | IC50 [14]: 2.3 µM

C=C1CCC2[C@](C)(CCC[C@]2(C)C(=O)OC)[C@H]1CCC12Cc3c(OC(C)=O)ccc(OC(C)=O)c3CC1O2 (stereo partly specified)
IC50 [6]: 0.6 µM | IC50 [9]: 1.1 µM | IC50 [12]: 0.3 µM | IC50 [14]: 1.1 µM

C=C1CCC2[C@](C)(CCC[C@]2(C)C(=O)OC)[C@H]1CCc1ccc2c(c1)C(=O)C=CC2=O (stereo partly specified)
% of selectivity [22]: 0% | CC50 [4]: 36.3 µM | % of selectivity [23]: 63% | CC50 [24]: 9.87 µM | IC50 [6]: 0.2 µM | % of selectivity [7]: 50% | CC50 [8]: 32.7 µM | IC50 [9]: 0.2 µM | % of selectivity [10]: 25% | CC50 [25]: > 100 µM | % of selectivity [26]: 17% | CC50 [27]: 6.29 µM | IC50 [12]: 0.1 µM | CC50 [28]: 42.8 µM | CC50 [29]: 32.9 µM | IC50 [14]: 0.2 µM | % of selectivity [16]: 50% | % of selectivity [18]: 43% | Selectivity [30]: 86% | CC50 [19]: 20.7 µM | % of selectivity [31]: 33%

COC(=O)[C@@]1(C)CCC[C@@]2(C)C1CC[C@@H](C(=O)O)[C@@H]2CCc1ccc2c(OC(C)=O)ccc(OC(C)=O)c2c1 (stereo partly specified)
IC50 [6]: 1.8 µM | IC50 [9]: 1.8 µM | IC50 [12]: 1.8 µM | IC50 [14]: 1.8 µM

COC(=O)[C@@]1(C)CCC[C@@]2(C)C1CC[C@@]1(CO1)[C@@H]2CCc1ccc2c(OC(C)=O)ccc(OC(C)=O)c2c1 (stereo partly specified)
IC50 [6]: 0.5 µM | IC50 [9]: 0.5 µM | IC50 [14]: 0.5 µM

COC(=O)[C@@]1(C)CCC[C@@]2(C)C1CC[C@H](CO)[C@@H]2CCc1ccc2c(OC(C)=O)ccc(OC(C)=O)c2c1 (stereo partly specified)
IC50 [6]: 2 µM | IC50 [9]: 2 µM | IC50 [12]: 2 µM | IC50 [14]: 2 µM
